Consider eight compounds from ChEMBL document CHEMBL3259614, “Design, synthesis, and structure-activity relationship studies of novel fused heterocycles-linked triazoles with good activity and water solubility” (J Med Chem, 2014).

Molecules are shown by their SMILES. Values after ≈ are worked out from the molar mass of the structure shown.

In general, MIC refers to the smallest concentration in the dilution series that meets the test's criterion for growth inhibition.

In the first assay the test system is Candida parapsilosis. Briefly: Antimicrobial activity against Candida parapsilosis 22019 after 24 hrs by serial dilution method. The note with it: Lodderomyces parapsilosis, 22019, 24 h. The format is functional. The gist of the method: (§1)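 Broth serial dilution MIC in 96-well plates following NCCLS/CLSI methods. Compounds were dissolved in DMSO and serially diluted in growth medium, with incubation at 35 °C. […] C. parapsilosis 22019 served as the quality-control strain in each assay.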
`COc1cccc(-c2nc3n(n2)CCN([C@H](C)[C@](O)(Cn2cncn2)c2ccc(F)cc2F)C3)c1` showed an MIC of 0.25 µg/mL (≈ 0.519 µM).
As for `CC(C)c1ccc(-c2nc3n(n2)CCN([C@H](C)[C@](O)(Cn2cncn2)c2ccc(F)cc2F)C3)cc1`, the MIC came to 1 µg/mL (≈ 2.03 µM).
`C[C@@H](N1CCn2nc(-c3cccs3)nc2C1)[C@](O)(Cn1cncn1)c1ccc(F)cc1F` displayed an MIC of 0.125 µg/mL (≈ 0.273 µM).
Take `C[C@@H](N1CCn2nc(-c3ccco3)nc2C1)[C@](O)(Cn1cncn1)c1ccc(F)cc1F`: inhibition of growth (MIC) required 0.25 µg/mL (≈ 0.566 µM).
`C[C@@H](N1CCn2nc(-c3ccsc3)nc2C1)[C@](O)(Cn1cncn1)c1ccc(F)cc1F` displayed an MIC of 0.125 µg/mL (≈ 0.273 µM). Against the preceding compound, the MIC is about 2-fold lower.
On the same count and under the same terms, as for `C[C@@H](N1CCn2nc(Br)nc2C1)[C@](O)(Cn1cncn1)c1ccc(F)cc1F`, the figure is 0.25 µg/mL (≈ 0.55 µM); as for `C[C@@H](N1CCn2nc(-c3ccncc3)nc2C1)[C@](O)(Cn1cncn1)c1ccc(F)cc1F`, 0.0312 µg/mL (≈ 0.0691 µM).
In turn, `C[C@@H](N1CCn2nc(-c3cncnc3)nc2C1)[C@](O)(Cn1cncn1)c1ccc(F)cc1F` came in with an MIC of 0.0625 µg/mL (≈ 0.138 µM).

A further assay has as its system Aspergillus fumigatus. The experiment in a line: Antimicrobial activity against Aspergillus fumigatus 7544 after 48 hrs by serial dilution method. Type of assay: functional. The following applies: Aspergillus fumigatus, 7544, 48 h. The essentials:
as §1
The compound `COc1cccc(-c2nc3n(n2)CCN([C@H](C)[C@](O)(Cn2cncn2)c2ccc(F)cc2F)C3)c1` gave an MIC of 32 µg/mL (≈ 66.5 µM).
Consider `CC(C)c1ccc(-c2nc3n(n2)CCN([C@H](C)[C@](O)(Cn2cncn2)c2ccc(F)cc2F)C3)cc1`, for which the MIC stood at 16 µg/mL (≈ 32.4 µM).
As to `C[C@@H](N1CCn2nc(-c3cccs3)nc2C1)[C@](O)(Cn1cncn1)c1ccc(F)cc1F`, the MIC is 8 µg/mL (≈ 17.5 µM).
The compound `C[C@@H](N1CCn2nc(-c3ccco3)nc2C1)[C@](O)(Cn1cncn1)c1ccc(F)cc1F` displayed an MIC of 16 µg/mL (≈ 36.2 µM).
Compound `C[C@@H](N1CCn2nc(-c3ccsc3)nc2C1)[C@](O)(Cn1cncn1)c1ccc(F)cc1F` yielded an MIC of 16 µg/mL (≈ 35 µM).
Same read-out and setting: as for `C[C@@H](N1CCn2nc(Br)nc2C1)[C@](O)(Cn1cncn1)c1ccc(F)cc1F`, the figure is 16 µg/mL (≈ 35.2 µM); as for `C[C@@H](N1CCn2nc(-c3ccncc3)nc2C1)[C@](O)(Cn1cncn1)c1ccc(F)cc1F`, 16 µg/mL (≈ 35.4 µM); as for `C[C@@H](N1CCn2nc(-c3cncnc3)nc2C1)[C@](O)(Cn1cncn1)c1ccc(F)cc1F`, 32 µg/mL (≈ 70.6 µM).

Another assay relates to Cryptococcus neoformans. The experiment in a line: Antimicrobial activity against Cryptococcus neoformans 32609 after 72 hrs by serial dilution method. The format is functional. The following applies: Cryptococcus neoformans, 32609, 72 h. The gist of the method:
as §1
`COc1cccc(-c2nc3n(n2)CCN([C@H](C)[C@](O)(Cn2cncn2)c2ccc(F)cc2F)C3)c1`: the MIC was 0.25 µg/mL (≈ 0.519 µM).
The compound `CC(C)c1ccc(-c2nc3n(n2)CCN([C@H](C)[C@](O)(Cn2cncn2)c2ccc(F)cc2F)C3)cc1` registered a minimum inhibitory concentration (MIC) of 2 µg/mL (≈ 4.05 µM). Against the preceding compound, the MIC is about 8-fold higher.
The compound `C[C@@H](N1CCn2nc(-c3cccs3)nc2C1)[C@](O)(Cn1cncn1)c1ccc(F)cc1F` displayed an MIC of 0.125 µg/mL (≈ 0.273 µM).
Compound `C[C@@H](N1CCn2nc(-c3ccco3)nc2C1)[C@](O)(Cn1cncn1)c1ccc(F)cc1F` showed an MIC of 0.25 µg/mL (≈ 0.566 µM).
`C[C@@H](N1CCn2nc(-c3ccsc3)nc2C1)[C@](O)(Cn1cncn1)c1ccc(F)cc1F` registered an MIC of 0.125 µg/mL (≈ 0.273 µM).
Take `C[C@@H](N1CCn2nc(Br)nc2C1)[C@](O)(Cn1cncn1)c1ccc(F)cc1F`: the minimal inhibitory concentration (MIC) worked out at 0.25 µg/mL (≈ 0.55 µM). Against the preceding compound, the MIC is about 2-fold higher.
Consider `C[C@@H](N1CCn2nc(-c3ccncc3)nc2C1)[C@](O)(Cn1cncn1)c1ccc(F)cc1F`, for which the MIC came to 0.125 µg/mL (≈ 0.276 µM).
On the same count and under the same terms, the result for `C[C@@H](N1CCn2nc(-c3cncnc3)nc2C1)[C@](O)(Cn1cncn1)c1ccc(F)cc1F` reads 0.0625 µg/mL (≈ 0.138 µM).

In the next assay the test system is Candida albicans. The experiment in a line: Antimicrobial activity against Candida albicans SC5314 after 24 hrs by serial dilution method. The following applies: SC5314, 24 h. Type of assay: functional. The essentials:
as §1
Consider `COc1cccc(-c2nc3n(n2)CCN([C@H](C)[C@](O)(Cn2cncn2)c2ccc(F)cc2F)C3)c1`, for which the lowest concentration to inhibit growth (MIC) was 0.0625 µg/mL (≈ 0.13 µM).
`CC(C)c1ccc(-c2nc3n(n2)CCN([C@H](C)[C@](O)(Cn2cncn2)c2ccc(F)cc2F)C3)cc1` returned an MIC of 0.5 µg/mL (≈ 1.01 µM).
Compound `C[C@@H](N1CCn2nc(-c3cccs3)nc2C1)[C@](O)(Cn1cncn1)c1ccc(F)cc1F` gave an MIC of 0.125 µg/mL (≈ 0.273 µM).
`C[C@@H](N1CCn2nc(-c3ccco3)nc2C1)[C@](O)(Cn1cncn1)c1ccc(F)cc1F`: 0.125 µg/mL (≈ 0.283 µM) was the least that counted as inhibitory (MIC).
As to `C[C@@H](N1CCn2nc(-c3ccsc3)nc2C1)[C@](O)(Cn1cncn1)c1ccc(F)cc1F`, it took 0.125 µg/mL (≈ 0.273 µM) to inhibit growth (MIC).
`C[C@@H](N1CCn2nc(Br)nc2C1)[C@](O)(Cn1cncn1)c1ccc(F)cc1F` came in with a minimal inhibitory concentration (MIC) of 0.125 µg/mL (≈ 0.275 µM).
As to `C[C@@H](N1CCn2nc(-c3ccncc3)nc2C1)[C@](O)(Cn1cncn1)c1ccc(F)cc1F`, the lowest concentration to inhibit growth (MIC) was 0.0625 µg/mL (≈ 0.138 µM).
On to `C[C@@H](N1CCn2nc(-c3cncnc3)nc2C1)[C@](O)(Cn1cncn1)c1ccc(F)cc1F`, for which it took 0.0312 µg/mL (≈ 0.0689 µM) to inhibit growth (MIC). Against the preceding compound, the MIC is about 2-fold lower.

For another assay, the system named is Candida albicans. Briefly: Antimicrobial activity against Candida albicans Y0109 after 24 hrs by serial dilution method. Type of assay: functional. The note with it: Y0109, 24 h. The gist of the method:
as §1
With `COc1cccc(-c2nc3n(n2)CCN([C@H](C)[C@](O)(Cn2cncn2)c2ccc(F)cc2F)C3)c1`, the MIC is 0.125 µg/mL (≈ 0.26 µM).
In turn, `CC(C)c1ccc(-c2nc3n(n2)CCN([C@H](C)[C@](O)(Cn2cncn2)c2ccc(F)cc2F)C3)cc1` registered an MIC of 0.5 µg/mL (≈ 1.01 µM). This MIC is about 4-fold higher than that of the compound before.
In turn, `C[C@@H](N1CCn2nc(-c3cccs3)nc2C1)[C@](O)(Cn1cncn1)c1ccc(F)cc1F` yielded an MIC of 0.125 µg/mL (≈ 0.273 µM).
With `C[C@@H](N1CCn2nc(-c3ccco3)nc2C1)[C@](O)(Cn1cncn1)c1ccc(F)cc1F`, the MIC came to 0.125 µg/mL (≈ 0.283 µM).
Still for that read-out and setting: as for `C[C@@H](N1CCn2nc(-c3ccsc3)nc2C1)[C@](O)(Cn1cncn1)c1ccc(F)cc1F`, the figure is 0.125 µg/mL (≈ 0.273 µM); as for `C[C@@H](N1CCn2nc(Br)nc2C1)[C@](O)(Cn1cncn1)c1ccc(F)cc1F`, 0.125 µg/mL (≈ 0.275 µM).
`C[C@@H](N1CCn2nc(-c3ccncc3)nc2C1)[C@](O)(Cn1cncn1)c1ccc(F)cc1F`: the MIC amounted to 0.0625 µg/mL (≈ 0.138 µM).
Take `C[C@@H](N1CCn2nc(-c3cncnc3)nc2C1)[C@](O)(Cn1cncn1)c1ccc(F)cc1F`: 0.125 µg/mL (≈ 0.276 µM) was the least that counted as inhibitory (MIC). This MIC is about 2-fold higher than that of the compound before.

The next assay deals with Nakaseomyces glabratus. Briefly: Antimicrobial activity against Candida glabrata 537 after 24 hrs by serial dilution method. The format is functional. The following applies: Nakaseomyces glabratus, 537, 24 h. The gist of the method:
as §1
Compound `COc1cccc(-c2nc3n(n2)CCN([C@H](C)[C@](O)(Cn2cncn2)c2ccc(F)cc2F)C3)c1` showed an MIC of 0.125 µg/mL (≈ 0.26 µM).
Still for that read-out and setting: as for `CC(C)c1ccc(-c2nc3n(n2)CCN([C@H](C)[C@](O)(Cn2cncn2)c2ccc(F)cc2F)C3)cc1`, the figure is 1 µg/mL (≈ 2.03 µM); as for `C[C@@H](N1CCn2nc(-c3cccs3)nc2C1)[C@](O)(Cn1cncn1)c1ccc(F)cc1F`, 0.25 µg/mL (≈ 0.546 µM).
Still for that read-out and setting: the result for `C[C@@H](N1CCn2nc(-c3ccco3)nc2C1)[C@](O)(Cn1cncn1)c1ccc(F)cc1F` reads 0.25 µg/mL (≈ 0.566 µM).
Still for that read-out and setting: the result for `C[C@@H](N1CCn2nc(-c3ccsc3)nc2C1)[C@](O)(Cn1cncn1)c1ccc(F)cc1F` reads 0.125 µg/mL (≈ 0.273 µM).
`C[C@@H](N1CCn2nc(Br)nc2C1)[C@](O)(Cn1cncn1)c1ccc(F)cc1F` gave an MIC of 0.5 µg/mL (≈ 1.1 µM).
The compound `C[C@@H](N1CCn2nc(-c3ccncc3)nc2C1)[C@](O)(Cn1cncn1)c1ccc(F)cc1F` registered an MIC of 0.125 µg/mL (≈ 0.276 µM). Compared with the last compound, the MIC is about 4-fold lower.
On the same count and under the same terms, as for `C[C@@H](N1CCn2nc(-c3cncnc3)nc2C1)[C@](O)(Cn1cncn1)c1ccc(F)cc1F`, the figure is 0.0625 µg/mL (≈ 0.138 µM).
